High-throughput results from PubChem.
PG9 Ab binder: binders of HIV-1 gp120 antibody PG9, primary screen, biochemical, TR-FRET | TR-FRET gp120-PG9 antibody binding | inhibition, % at 6.7 µM | 360,000 tested, 0.43% active | AID 624416, 2012; in the data active = inhibition above about 8.5%
NR2E3 ag-1: NR2E3 agonists in two-hybrid cells, primary screen, cell-based, luminescence, CHO-S, Gal4-NCOR/VP16-NR2E3 | inhibition of corepressor binding, % at 3.98 µM | AID 602229, 2012 | luciferase | 360,000 tested, 0.35% active | Photoreceptor-specific nuclear receptor (Homo sapiens), Q9Y5X4;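 active = inhibition above the mean of all tested compounds plus 3 SD, cut at about 70% in these data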;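 also: 0% = DMSO with NR2E3 transfected cells and 100% = cells lacking NR2E3 construct; higher means lower luciferase signal from less NR2E3 corepressor binding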
NR2E3 ag-2: inhibitors of NR2E3-RetCOR corepressor binding, primary screen, NR2E3 agonist project, biochemical, TR-FRET, GST-NR2E3, biotin-RetCOR; Photoreceptor-specific nuclear receptor (Homo sapiens), Q9Y5X4; 1536-well; inhibition of corepressor binding, % at 4.78 µM; 320,000 tested, 0.12% active; AID 2300, 2010;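 active = percent inhibition above the cutoff of mean plus 3 SD of all tested compounds, set per screening campaign, cut at about 20% in these data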;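 also: 0% = DMSO wells and 100% = biotin wells as full block of FRET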
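Format: 1536-well format; test system: GST-NR2E3 and biotin-RetCOR proteins; read-out basis: percent inhibition of TR-FRET ratio; timing: 5 h incubation at 4 °C; detection: time-resolved FRET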
Rev-erbA mod: modulators of Rev-erb alpha DNA binding, primary screen, biochemical, FITC-DNA, fluorescence polarization, uHTS; 370,000 tested, 0.79% active; activity, % at 10 µM; AID 1259318, 2017; Rev-erbα–FITC-DNA binding, 90 min;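 active = activity above about 14%, limit read from the data; passing the limit was not always enough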;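 also: 0% = DMSO wells with 35 nM protein and 100% = DMSO wells with 750 nM protein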
rCAG RNA binder: binders of r(CAG) RNA repeats, primary screen, biochemical, fluorescence | inhibition, % at 3 µM | r(CAG) RNA repeat, TO-PRO-1 dye displacement fluorescence | AID 651821, 2012 | 370,000 tested, 1.3% active;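 active = inhibition above the plate cutoff, the mean of all test compounds on that plate plus 3 SD, cut at about 35% in these data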;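 also: 0% = DMSO alone and 100% = 100 µM mitoxantrone as full dye displacement; higher means more dye released from RNA so lower well fluorescence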
NR1D1 mod conf: modulators of Rev-erb alpha DNA binding, confirmation, biochemical, FITC-DNA, fluorescence polarization, single point. shares compounds with Rev-erbA mod. 90 min. activation, % at 25 µM. 3,000 tested, 61% active. AID 1259319, 2017;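 active = activation at or above a set limit, or at least 3 SD above the negative control mean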;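 also: 0% = 35 nM protein with DMSO and 100% = 750 nM protein high control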
RORg counter: modulation of RORgamma DNA binding, dose response, counter-screen for Rev-erb alpha modulator project, biochemical, fluorescence polarization, FITC-DNA; purified RORgamma protein-FITC-DNA binding; IC50, µM; 910 tested, 8% active; shares compounds with Rev-erbA mod;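 active = Compounds whose fitted half-maximal concentration for disrupting protein-DNA binding is below 10 micromolar; the record names Rev-erb in its text, so the target is in doubt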
* marks the source's active call; other numbers are inactive results; nt = no result given. Compounds with a hit are over-represented: about 2.6% of the library has one in this group of screens.

SMILES	PG9 Ab binder	NR2E3 ag-1	NR2E3 ag-2	Rev-erbA mod	rCAG RNA binder	NR1D1 mod conf	others
COc1ccc(Cn2cc(CN3CCOCC3)nn2)cc1	-1.8	-13.0	nt	-1.9	1.1	nt
CCCOc1cccc(-c2nnc(NC(=O)c3ccco3)s2)c1	0.7	-41.7	3.4	23.1*	2.5	5.1
NC(=O)c1ccc(Cc2ncc(C(F)(F)F)cc2Cl)s1	0.5	4.7	0.9	-1.3	-0.6	nt
CCN(CC)C(=O)C1=C(C)N(Cc2ccccc2)C(=O)C(CC(=O)NCCCN(C)C)C1 (stereo not given)	0.8	13.7	nt	4.3	-0.2	nt
CC(C)CC(=O)Nc1cccc(-c2nc3ccccc3o2)c1	3.0	-25.0	0.3	33.2*	3.2	25.9*
COC(=O)c1cc2c(c3c4cc(F)ccc4n(S(=O)(=O)c4cccc(C)c4)c13)C(=O)N(Cc1ccc(N(C)C)cc1)C2	-0.7	nt	nt	27.0*	11.0	0.6
c1ccc2c(c1)ccc1[nH]c3c(c12)CCCC3	-1.5	-8.7	nt	3.8	17.0	nt
Cc1cccc(C)c1NC(=O)CNC(=O)C(C)N1CCN(c2cccc(Cl)c2)CC1 (stereo not given)	-2.2	4.6	4.3	5.9	-2.5	nt
N#C/C(=C(/O)C(Cl)c1ccccc1)c1nc2ccccc2s1 (stereo not given)	-1.4	-32.7	-0.2	76.3*	7.2	48.9*	RORg counter=>40
O=C(C1CCCCC1)N1C[C@H](O)[C@@H](n2cc(C3CC3)nn2)C[C@@H]1c1ccccc1	-3.9	-6.1	nt	-4.7	-0.5	nt
COc1ccc(/C=C(\NC(=O)c2ccc(OC)cc2)C(=O)Nc2ccc(C(=O)O)cc2)cc1	-1.0	-17.8	nt	-0.6	16.8	nt
Cn1c(=O)c2c(SCC(=O)Nc3ccccc3F)nc(-c3ccccc3F)nc2n(C)c1=O	-0.8	-1.7	0.4	26.0*	0.2	2.8
O=C(NCCc1ccccc1)OCc1cn(-c2ccc(F)c(F)c2)nn1	nt	nt	nt	-7.4	0.0	nt
CCOC(=O)c1sc2ccc(S(=O)(=O)N3CC(C)CC(C)C3)cc2c1N (stereo not given)	-1.0	5.8	-0.4	27.8*	3.2	18.2*
COc1ccc(-c2cc3c(=O)n(CC(=O)NCc4ccc(Cl)cc4)ncn3n2)cc1	-0.4	-20.2	-1.4	21.3*	4.4	5.0
CC1(Cc2cccc(F)c2)C(=O)Nc2ccc(OC(F)(F)F)cc21 (stereo not given)	-0.2	-57.0	nt	16.3*	-0.6	14.7*
CNC(=O)c1ccsc1NC(=O)c1ccc(S(=O)(=O)N2CCCc3ccccc32)cc1	0.9	-6.8	0.3	-3.4	17.9	nt
O=C(CSc1nc2ccccc2c(=O)n1-c1ccc(F)cc1)Nc1ccc(C(=O)O)cc1	0.7	-11.7	0.6	5.6	8.3	nt
CC1(C(=O)NS(=O)(=O)C2CC2)CCCN(C(=O)C2(c3ccc(Cl)cc3)CCCC2)C1 (stereo not given)	0.0	2.0	nt	-2.2	3.1	nt
Cc1cc2c(cn1)C(CCC#N)(CCC#N)c1ccccc1-2	0.7	-13.4	2.3	-0.8	9.7	nt
O=C(O)c1cc2c(=O)c3ccccc3oc2nc1C(F)(F)F	-2.2	4.3	0.2	2.7	-0.6	nt
CCc1nnc2sc(-c3ccc(NC(=O)CSc4ccc(Cl)cc4)cc3)nn12	-0.3	-14.1	0.8	32.2*	4.7	20.7*
CCOC(=O)c1ccc2nc(Nc3nc4ccc(F)cc4s3)sc2c1	-0.2	37.4	-1.3	34.8*	7.2	31.4*	RORg counter=>40
CC(C)c1cc(Br)ccc1OCCN1C(=O)NC(C)(C)C1=O	-0.9	-8.4	-2.2	13.8*	-8.4	1.1
